Tests used:
Format in all cases: functional
Rattus norvegicus [1] = organism: Rattus norvegicus; assay: Ability to inhibit the uptake of norepinephrine [3H]-NE in to rat brain synaptosomes
Method in brief: (§1)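 Crude S1 synaptosomes from male Sprague–Dawley rat frontal/temporal cortex and striatum (sucrose–Tris–glucose, pH 7.4; 1000g, 15 min, 4 °C). Five drug levels, triplicate, with [3H]DA 25 nM or [3H]l-NE 50 nM final, in pargyline-containing Tris saline buffer. Preincubation 5 min, then 5 min uptake at 37 °C. Filtered, counted by scintillation, 0 °C uptake subtracted. IC50 read from sigmoidal fit.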

Rattus norvegicus [2] = organism: Rattus norvegicus; assay: Ability to inhibit the uptake of dopamine [3H]DA in to rat brain synaptosomes; method in brief: as §1
[3] = Eudisimic ratio for DA uptake is the ratio of the IC50 values l-isomer and d-isomer
Method in brief: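 Eudismic ratio: IC50 of the l-isomer divided by IC50 of the d-isomer for each enantiomeric pair. IC50s came from rat synaptosomal [3H]DA or [3H]l-NE uptake, with five drug concentrations in triplicate and 5 min at 37 °C.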

SMILES	IC50 (Rattus norvegicus [1]) [nM]	IC50 (Rattus norvegicus [2]) [nM]	Eudismic ratio [3]
COC(=O)[C@@H](c1ccccc1)[C@@H]1CCCCN1	876	1470	
COC(=O)[C@@H](c1ccc(OC)cc1)[C@@H]1CCCCN1	1300	3590	
COC(=O)C(c1ccccc1)C1CCCCN1 (racemic) [METHYLPHENIDATE]	171	438	
COC(=O)[C@H](c1ccc(OC)cc1)[C@H]1CCCCN1	73	205	17.5
COC(=O)[C@@H](c1ccc(Br)cc1)[C@@H]1CCCCN1	248	408	
COC(=O)[C@H](c1ccc(Br)cc1)[C@H]1CCCCN1	9.34	22.5	
COC(=O)[C@H](c1ccccc1)[C@H]1CCCCN1 [DEXMETHYLPHENIDATE]	128	171	

From ChEMBL document CHEMBL1131474, “Asymmetric synthesis and pharmacology of methylphenidate and its para-substituted derivatives” (J Med Chem, 1998)
